Activity calls are given as the source filed them. The calls are words filed in the database; no cut-off is given here.
Assays:
Staphylococcus aureus = assay: Antibacterial activity against Staphylococcus aureus at 1 to 5 mg/mL after 24 hrs by stiff-plate agar-diffusion method; format: functional, organism-based
How it was run: (§1)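 Agar diffusion (stiff plate) with test substances at 5 mg/mL in grooves, allowed to diffuse into nutrient agar; inoculum 10^9 c.f.u./mL; bacteria incubated 24 h at 35 °C. Read-out: inhibition zone diameter (not sensitive 11–15 mm, sensitive 16–25 mm, highly sensitive >25 mm). Vancomycin and oxacillin as standards; three repeats.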

SR = assay: Cytotoxicity against human SR cells assessed as cell growth at 10^-5 M after 48 hrs by SRB assay; format: functional; details: read-out: Activity
How it was run: (§2)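 NCI human tumor cell line panel from nine cancer types. Each line was inoculated and preincubated 24–48 h, then exposed to a single concentration (10^-5 M) for 48 h. Growth was read by sulforhodamine B protein staining, measured spectrophotometrically. Value reported as percent growth of treated cells relative to untreated controls.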

[1] = test system: Photobacterium leiognathi; assay: Antibacterial activity against Photobacterium leiognathi Sh1 assessed as inhibition of bacterial luminescence at 0.1 mg/mL after 10 mins by bioluminometry-based chronic action test; format: functional; parameters: scale not given: the % may be the effect or the level left; details: in the assay text read “after 16 to 18 hrs” for “after 10 mins”
How it was run: (§3)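 Chronic (growth plus luminescence) test with P. leiognathi Sh1 at 10^5 cells/mL in chloride solution, compounds added in DMSO. After 10 min at 25 °C, growth medium added at 1:50 and the mix incubated 16–18 h at 30 °C. Luminescence then measured by bioluminometer as % of untreated control. Tetracycline reference.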

SK-OV-3 = assay: Cytotoxicity against human SKOV3 cells assessed as cell growth at 10^-5 M after 48 hrs by SRB assay; format: functional; details: SK-OV-3, 48 h, read-out: Activity; how it was run: as §2
UACC-257 = assay: Cytotoxicity against human UACC257 cells assessed as cell growth at 10^-5 M after 48 hrs by SRB assay; format: functional; details: UACC-257, 48 h, read-out: Activity; how it was run: as §2
PC-3 = assay: Cytotoxicity against human PC3 cells assessed as cell growth at 10^-5 M after 48 hrs by SRB assay; format: functional; details: PC-3, 48 h, read-out: Activity; how it was run: as §2
Escherichia coli = assay: Antibacterial activity against Escherichia coli at 1 to 5 mg/mL after 24 hrs by stiff-plate agar-diffusion method; format: functional, organism-based; how it was run: as §1
M14 = assay: Cytotoxicity against human M14 cells assessed as cell growth at 10^-5 M after 48 hrs by SRB assay; format: functional; details: M14, 48 h, read-out: Activity
How it was run: (§4)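 NCI 60-cell-line one-dose primary screen: cells inoculated and preincubated 24–48 h, then test agent added at a single 10^-5 M concentration for a further 48 h. Endpoint is sulforhodamine B protein staining read spectrophotometrically. Reported as percent growth relative to untreated control cells.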

[2] = test system: Photobacterium leiognathi; assay: Antibacterial activity against Photobacterium leiognathi Sh1 at 0.1 to 0.25 ug/mL; format: functional, organism-based
[3] = test system: Photobacterium leiognathi; assay: Antibacterial activity against Photobacterium leiognathi Sh1 assessed as inhibition of bacterial luminescence at 0.25 mg/mL after 10 mins by bioluminometry-based chronic action test; format: functional; parameters: scale not given: the % may be the effect or the level left; details: in the assay text read “after 16 to 18 hrs” for “after 10 mins”; how it was run: as §3
UO-31 = assay: Cytotoxicity against human UO31 cells assessed as cell growth at 10^-5 M after 48 hrs by SRB assay; format: functional; details: UO-31, 48 h, read-out: Activity; how it was run: as §2
K562 = assay: Cytotoxicity against human K562 cells assessed as cell growth at 10^-5 M after 48 hrs by SRB assay; format: functional; details: K562, 48 h, read-out: Activity; how it was run: as §4
U-251 = assay: Cytotoxicity against human U251 cells assessed as cell growth at 10^-5 M after 48 hrs by SRB assay; format: functional; details: U-251, 48 h, read-out: Activity; how it was run: as §2
[4] = test system: Photobacterium leiognathi; assay: Antibacterial activity against Photobacterium leiognathi Sh1 assessed as inhibition of bacterial luminescence at 0.025 mg/mL after 10 mins by bioluminometry-based chronic action test; format: functional; parameters: scale not given: the % may be the effect or the level left; details: in the assay text read “after 16 to 18 hrs” for “after 10 mins”; how it was run: as §3
Mycobacterium = assay: Antibacterial activity against Mycobacterium luteum at 1 to 5 mg/mL after 24 hrs by stiff-plate agar-diffusion method; format: functional, organism-based; how it was run: as §1
SNB-75 = assay: Cytotoxicity against human SNB75 cells assessed as cell growth at 10^-5 M after 48 hrs by SRB assay; format: functional; details: SNB-75, 48 h, read-out: Activity; how it was run: as §2
Aspergillus niger = assay: Antifungal activity against Aspergillus niger at 1 to 5 mg/mL after 48 to 72 hrs by stiff-plate agar-diffusion method; format: functional, organism-based
How it was run: (§5)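 Fungal plates run by stiff-plate agar diffusion, substances applied to grooves at 5 mg/mL; 10^9 c.f.u./mL cells; incubation 48–72 h at 28–30 °C. Inhibition zone diameter scored (11–15 mm not sensitive, 16–25 mm sensitive, >25 mm highly sensitive). Nystatin standard; experiments done three times.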

[5] = test system: Photobacterium leiognathi; assay: Antibacterial activity against Photobacterium leiognathi Sh1 assessed as inhibition of bacterial luminescence at 0.1 mg/mL after 10 mins by bioluminometry-based acute action test; format: functional; parameters: scale not given: the % may be the effect or the level left
How it was run: (§6)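 Marine P. leiognathi Sh1 (Azov Sea shrimp isolate) diluted in chloride solution to 10^5 cells/mL; compounds suspended in DMSO mixed with 1 mL bacterial suspension. Acute test: 10 min at 25 °C, then bioluminescence measured by bioluminometer as % of compound-free control. Tetracycline reference.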

A549 = assay: Cytotoxicity against human A549 cells assessed as cell growth at 10^-5 M after 48 hrs by SRB assay; format: functional; details: A549, 48 h, read-out: Activity; how it was run: as §4
[6] = test system: Photobacterium leiognathi; assay: Antibacterial activity against Photobacterium leiognathi Sh1 assessed as inhibition of bacterial luminescence at 0.25 mg/mL after 10 mins by bioluminometry-based acute action test; format: functional; parameters: scale not given: the % may be the effect or the level left; how it was run: as §6
CCRF-CEM = assay: Cytotoxicity against human CCRF-CEM cells assessed as cell growth at 10^-5 M after 48 hrs by SRB assay; format: functional; details: read-out: Activity; how it was run: as §4
[7] = test system: Photobacterium leiognathi; assay: Antibacterial activity against Photobacterium leiognathi Sh1 assessed as inhibition of bacterial luminescence at 0.025 mg/mL after 10 mins by bioluminometry-based acute action test; format: functional; parameters: scale not given: the % may be the effect or the level left; how it was run: as §6
Yamadazyma tenuis = assay: Antifungal activity against Candida tenuis at 1 to 5 mg/mL after 48 to 72 hrs by stiff-plate agar-diffusion method; format: functional, organism-based; how it was run: as §5
NCI-H522 = assay: Cytotoxicity against human NCI-H522 cells assessed as cell growth at 10^-5 M after 48 hrs by SRB assay; format: functional; details: NCI-H522, 48 h, read-out: Activity; how it was run: as §2
MOLT-4 = assay: Cytotoxicity against human MOLT4 cells assessed as cell growth at 10^-5 M after 48 hrs by SRB assay; format: functional; details: MOLT-4, 48 h, read-out: Activity; how it was run: as §2
HCC 2998 = assay: Cytotoxicity against human HCC2998 cells assessed as cell growth at 10^-5 M after 48 hrs by SRB assay; format: functional; details: HCC 2998, 48 h, read-out: Activity; how it was run: as §4
CAKI-1 = assay: Cytotoxicity against human Caki1 cells assessed as cell growth at 10^-5 M after 48 hrs by SRB assay; format: functional; details: CAKI-1, 48 h, read-out: Activity; how it was run: as §4
MDA-MB-231 = assay: Cytotoxicity against human MDA-MB-231 cells assessed as cell growth at 10^-5 M after 48 hrs by SRB assay; format: functional; details: MDA-MB-231, 48 h, read-out: Activity; how it was run: as §4
LOX IMVI = assay: Cytotoxicity against human LOXIMVI cells assessed as cell growth at 10^-5 M after 48 hrs by SRB assay; format: functional; details: read-out: Activity; how it was run: as §4
SK-MEL-5 = assay: Cytotoxicity against human SK-MEL-5 cells assessed as cell growth at 10^-5 M after 48 hrs by SRB assay; format: functional; details: SK-MEL-5, 48 h, read-out: Activity; how it was run: as §2
HL-60(TB) = assay: Cytotoxicity against human HL-60(TB) cells assessed as cell growth at 10^-5 M after 48 hrs by SRB assay; format: functional; details: HL-60, 48 h, read-out: Activity
How it was run: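 NCI one-dose primary screen on the 60-line human tumour panel. Cells were inoculated and preincubated 24–48 h. Compound was added at 10^-5 M with 48 h continuous exposure. Sulforhodamine B protein staining was read spectrophotometrically. Results are percent growth relative to untreated control cells.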

[8] = test system: Photobacterium leiognathi; assay: Antibacterial activity against Photobacterium leiognathi Sh1 assessed as inhibition of bacterial luminescence at 0.025 mg/mL after 16 to 18 hrs by bioluminometry-based chronic action test; parameters: scale not given: the % may be the effect or the level left

Row | SMILES | Activity (Staphylococcus aureus) | growth at 10 µM (SR) [%] | Activity [1] [%] | growth at 10 µM (PC-3) [%] | Activity (Escherichia coli) | Activity [2] | Activity [3] [%] | growth at 10 µM (UO-31) [%] | growth at 10 µM (K562) [%] | Activity [4] [%] | Activity (Mycobacterium) | growth at 10 µM (SNB-75) [%] | Activity (Aspergillus niger) | Activity [5] [%] | growth at 10 µM (A549) [%] | Activity [6] [%] | growth at 10 µM (CCRF-CEM) [%] | Activity [7] [%] | Activity (Yamadazyma tenuis) | also measured
1 | O=C(O)CSc1nc2ccccc2c2nc(=O)c(-c3ccccc3)nn12 | inactive | 91.9 | 40.9 | 90.8 | inactive | inactive | 3.6 | 89 | 92 | 34 | inactive | 86.6 | inactive | 75 | 82.5 | 50 | 92.5 | 100 | inactive | growth at 10 µM (SK-OV-3): 97%; growth at 10 µM (UACC-257): 93.2%; growth at 10 µM (M14): 96.8%; growth at 10 µM (U-251): 91.4%
2 | COc1ccc(-c2nn3c(SCC(=O)O)nc4ccccc4c3nc2=O)cc1 | inactive | 65.8 | 191.5 | 91.7 | inactive | inactive | 45 | 91.6 | 80.9 | 88.9 | inactive | 93.9 | inactive | 80 | 95.9 | 0 | 90.7 | 105 | inactive | growth at 10 µM (NCI-H522): 94.9%; growth at 10 µM (MOLT-4): 84.8%; growth at 10 µM (HCC 2998): 94.7%; growth at 10 µM (CAKI-1): 91.4%; growth at 10 µM (MDA-MB-231): 89.9%; growth at 10 µM (LOX IMVI): 86.9%; growth at 10 µM (SK-MEL-5): 95.4%; growth at 10 µM (HL-60(TB)): 63.5%
3 | CCC1C2CCC(C2)C1NC(=O)CSc1nc2ccccc2c2nc(=O)c(-c3ccc(C)cc3)nn12 (stereo unspecified) | inactive | – | 120 | – | inactive | – | 44 | – | – | – | inactive | – | inactive | 96 | – | 120 | – | 110 | inactive | Activity [8]: 100%
